Published values from different studies.
Compare with care: the assays were run in different laboratories.
Target: Tyrosine-protein kinase Fer (FER, Homo sapiens, UniProt P16591)

Structure (SMILES)	assay	system	setting	measurement	result
COc1cc2nccc(Oc3ccc(NC(=O)c4c5n(n(-c6ccc(F)cc6)c4=O)CCCC5)cc3)c2cc1OC	enzyme activity, inhibitor	–	0.1 µM	inhibition	-14%
Cc1ccc(NC(=O)c2ccc(CN3CCN(C)CC3)cc2)cc1Nc1nc(-c2cccnc2)cs1	cell-free assay	–	0.5 µM	remaining signal	97.6%
CCCS(=O)(=O)Nc1ccc(F)c(C(=O)c2c[nH]c3ncc(-c4ccc(Cl)cc4)cc23)c1F	enzyme activity, inhibitor	–	1 µM	inhibition	< 10%
O=C(Nc1cnn(-c2csc(C(=O)NC3COC3)c2)c1)Nc1c(F)cccc1Cl	enzyme activity, inhibitor	–	5 µM	remaining activity	89.8%
C[C@@H]1CN(c2cc(-c3n[nH]c4ccc(OC5(C)CC5)cc34)ncn2)C[C@H](C)O1	cell-free assay, competition with immobilised ligand	–	0.1 µM	remaining binding	86%
COc1cc2ncnc(Nc3ccc(F)c(Cl)c3)c2cc1OCCCN1CCOCC1	cell-free assay	–	0.5 µM	remaining signal	94.1%
O=C(Nc1cnn(-c2csc(C(=O)NC3COC3)c2)c1)Nc1ccccc1Cl	enzyme activity, inhibitor	–	5 µM	remaining activity	101%
C[S+]([O-])c1ccc(-c2nc(-c3ccncc3)c(-c3ccc(F)cc3)[nH]2)cc1 (centres unmarked)	cell-free assay	–	0.5 µM	remaining signal	95%
CC(C)(C)c1nc(-c2cccc(NS(=O)(=O)c3c(F)cccc3F)c2F)c(-c2ccnc(N)n2)s1	enzyme activity, inhibitor, radiometric	–	1 µM	remaining activity	94%
CNC(=O)c1cc(Oc2ccc(NC(=O)Nc3ccc(Cl)c(C(F)(F)F)c3)cc2)ccn1	enzyme activity, inhibitor	–	0.3 µM	inhibition	-8%
N#CCCc1ccc2c(c1)-c1[nH]c3ccc([N+](=O)[O-])cc3c1CC(=O)N2	cell-free assay	–	0.5 µM	remaining signal	72.7%
Cc1cnc(NC2CCOCC2)nc1-n1cnc(C(=O)NC(CN)c2cc(F)cc(Cl)c2)c1 (centres unmarked)	enzyme activity, inhibitor, radiometric	–	1 µM	remaining activity	104%
C[C@H](c1ccc(F)cc1)N(Cc1cccc(C(=O)O)c1)C(=O)c1cnc2ccccc2c1	cell-free assay, competition with immobilised ligand	–	1 µM	remaining binding	100%
Cc1ccc(C(=O)NCc2ccsc2)cc1C#Cc1cn(C(C)C)c2ncnc(N)c12	enzyme activity, inhibitor	–	1 µM	activity vs control	92%
O=c1cc(-c2cccc3c2Sc2ccccc2S3)oc(N2CCOCC2)c1	enzyme activity, inhibitor	–	0.5 µM	remaining activity	103%
COc1ccc2c(c1)O[C@@H](c1ccc(OC)c(OC)c1)C[C@H]2NC(=O)C1(c2ccc3c(c2)OC(F)(F)O3)CC1	cell-free assay, competition with immobilised ligand	–	1 µM	remaining binding	100%

Structure (SMILES)	assay	system	setting	measurement	result
COc1cc(Nc2c(C#N)cnc3cc(OCCCN4CCN(C)CC4)c(OC)cc23)c(Cl)cc1Cl	cell-free assay	–	0.5 µM	remaining signal	54.6%
Cc1cc(NC(=O)c2cccc3cc(-c4cccc5[nH]nc(N)c45)ccc23)ccc1F	enzyme activity, inhibitor	–	0.1 µM	activity vs control	106%
Cc1ccc(Nc2nccc(N(C)c3ccc4c(C)n(C)nc4c3)n2)cc1S(N)(=O)=O	enzyme activity, inhibitor	–	10 µM	inhibition	71%
CC1=C(C#N)C(c2ccc3c(c2)c(NC(=O)c2ccccc2C)nn3C)C(C#N)=C(C)N1	cell-free assay, competition with immobilised ligand	–	1 µM	remaining binding	88%
CCN1CCN(Cc2ccc(NC(=O)c3ccc(C)c(/C=C/c4cnc5[nH]ccc5c4OC)c3)cc2C(F)(F)F)CC1	target engagement in cells, inhibitor, chemoproteomics	A-375	50 nM	inhibition	-10.4%
Cc1c[nH]c2nccc(Oc3c(F)cc(Nc4cc(Cl)nc(N)n4)cc3F)c12	cell-free assay, competition with immobilised ligand	–	0.1 µM	remaining binding	100%
C=CC(=O)Nc1cc(Nc2nccc(Nc3cc(Cl)c(F)cc3C(C)(C)O)n2)c(OC)cc1N1CC[C@@H](N(C)C)C1	enzyme activity, inhibitor	–	1 µM	inhibition	8%
CNc1cccc2cc(C(=O)Nc3ccc(C(=O)O)cc3)c(=O)[nH]c12	enzyme activity, inhibitor	–	10 µM	inhibition	1.6%
CO[C@@H](C)c1c(Nc2ccc([C@H](N(C)C(=O)C3CCS(=O)(=O)CC3)C(F)(F)F)cc2)cnc2cc(Cl)nn12	cell-free assay, competition with immobilised ligand	–	1 µM	remaining binding	88%
CCN(CC)CCNC(=O)c1c(C)[nH]c(/C=C2\C(=O)Nc3ccc(F)cc32)c1C	enzyme activity, inhibitor	–	0.3 µM	inhibition	-42%
Cc1ccc(C(=O)Nc2ccc(CN3CCN(C)CC3)c(C(F)(F)F)c2)cc1C#Cc1cnc2cccnn12	enzyme activity	–	23.5 nM	remaining activity	94%
COc1cc2ncnc(Nc3ccc(Oc4ccccc4)c(C)c3C)c2cc1OC	enzyme activity, inhibitor	–	1 µM	inhibition	18%
CC(=O)N1CCC(c2ccc(C(=O)NC3=NCCN3)cc2C(F)(F)F)CC1	cell-free assay, competition with immobilised ligand	–	1 µM	remaining binding	93%
O=C(O)c1ccc2c3c1cccc3c(=O)n1c3ccccc3nc21	enzyme activity, inhibitor	–	0.5 µM	remaining activity	96.5%
CN(C)C(=O)Cn1cc(-c2nc(C3(c4ccc(-c5cnc(N)nc5)cc4)CC3)no2)cn1	cell-free assay, competition with immobilised ligand	–	1 µM	remaining binding	79%
CCN(CC)CCNC(=O)c1c(C)[nH]c(/C=C2\C(=O)Nc3ccc(Cl)cc32)c1C	enzyme activity, inhibitor	–	0.5 µM	remaining activity	17.7%
